# Screening results (PubChem BioAssay)
# G6PDH CS = L. mesenteroides G6PDH inhibitors, counter-screen for G6PDH-coupled screening assays, biochemical, Leuconostoc mesenteroides enzyme; Purified L. mesenteroides G6PDH, diaphorase/resazurin coupled fluorescence, 45 min; inhibition, % at 5 µM; 0.12% of 200,000 active; glucose-6-phosphate dehydrogenase [Leuconostoc mesenteroides]; AID 1020, 2008; in the data active = inhibition above about 50%
# PMI act satM6P = human PMI activators, high substrate, primary screen, biochemical, fluorescence intensity, near-saturating mannose 6-phosphate; Mannose-6-phosphate isomerase (Homo sapiens), P34949; coupled PMI enzyme assay, resazurin fluorescence, 20 min; stronger effect = higher value; 1 = untreated enzyme, 0 = substrate-free blank; AID 1216, 2008; 0.34% of 190,000 active; activation factor at 20 µM;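 active = activation factor of 2 or more at 20 µM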
# Target sequence (P34949 whole entry, looked up): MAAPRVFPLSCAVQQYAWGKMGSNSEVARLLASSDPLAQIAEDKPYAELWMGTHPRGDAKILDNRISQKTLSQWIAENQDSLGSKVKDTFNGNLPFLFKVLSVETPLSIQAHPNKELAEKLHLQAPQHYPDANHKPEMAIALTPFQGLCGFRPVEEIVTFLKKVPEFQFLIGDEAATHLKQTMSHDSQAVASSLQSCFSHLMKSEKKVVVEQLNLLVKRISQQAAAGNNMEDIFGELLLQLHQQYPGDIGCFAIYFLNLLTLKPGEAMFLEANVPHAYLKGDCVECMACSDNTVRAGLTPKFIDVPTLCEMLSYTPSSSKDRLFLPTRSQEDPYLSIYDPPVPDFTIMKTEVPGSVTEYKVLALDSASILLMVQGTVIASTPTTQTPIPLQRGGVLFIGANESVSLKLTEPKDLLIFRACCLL
#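 Test system: human phosphomannose isomerase with PGI, G6PDH, diaphorase coupling enzymes; Amount: PMI at 15 ng/mL final; Reagent: Mannose-6-phosphate 1.0 mM (near-saturating) plus 0.22 mM NADP+; Timing: 20 min, room temperature; Technique: resorufin fluorescence at Ex 544/Em 590 nm; Dosing: 20 µM single dose.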
# Diaphorase act = compounds boosting diaphorase resazurin reduction – biochemical, uHTS, resorufin fluorescence, counter-screen for diaphorase-coupled primary assays, primary screen. AID 1229, 2008. 0.005% of 190,000 active. activation factor at 20 µM. Diaphorase/resazurin coupled assay, 16 min; stronger effect = higher value; 1 = vehicle wells, 0 = NADH-free wells;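 active = diaphorase activity raised at least twofold by the compound at 20 µM; inactive = activation factor below 2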
#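 Measured by – red resorufin fluorescence at 544/590 nm excitation/emission · Test system – Clostridium kluyveri diaphorase, purified enzyme · Incubation – reaction time 16 min, room temperature · Buffer or medium – 50 mM HEPES pH 7.4 with 4.542 mM MgCl2, 0.005% Tween 20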
# PMI activator = activators of human PMI, primary screen, biochemical, fluorescence intensity, near-Km mannose 6-phosphate; activation factor at 20 µM; purified human PMI, coupled resazurin fluorescence, 20 min; stronger effect = higher value; 1 = vehicle control, 0 substrate-free wells; Mannose-6-phosphate isomerase (Homo sapiens), P34949; 0.005% of 190,000 active; AID 1214, 2008;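 active = activation factor of 2 or more at 20 µM, relative to plate controls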
# Diaph inh CS = diaphorase inhibitors and chemical oxidizers, primary screen, counter-screen for diaphorase-coupled primary assays, biochemical, uHTS, resorufin fluorescence | inhibition, % at 20 µM | 0.69% of 190,000 active | diaphorase resazurin-to-resorufin fluorescence, NADH, 16 min; bacterial (C. kluyveri) enzyme, not human;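 active = primary screen inhibition at 20 µM above a set limit, cut at about 50% in these data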;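 also: plate controls were DMSO with full reaction for no effect and wells lacking NADH for full effect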
#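 Test system: Clostridium kluyveri diaphorase enzyme / Quantity: diaphorase at 0.14 U/mL in enzyme working solution / Incubation: 16-min room-temperature incubation before reading / Benchmarks: NADH-free wells as positive control, DMSO-only neutral wells / Signal: resorufin fluorescence 544/590 nm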
# Tb hexokinase = Trypanosoma brucei hexokinase 1 inhibitors, primary screen, biochemical, G6PDH-coupled NADH absorbance, MLSCN library; hexokinase 1 [Trypanosoma brucei]; recombinant TbHK1, G6PDH-coupled NADH A340; inhibition, % at 10 µM; 0.11% of 220,000 active; AID 1430, 2008;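 active = inhibition of 50% or more in the single-dose primary screen; inactive = inhibition below 50%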
# Numbers without * were called inactive; / = no result given. A selection: hits, their analogues and other compounds. The true share with any hit is near 1.1%.
SMILES,G6PDH CS,PMI act satM6P,Diaphorase act,PMI activator,Diaph inh CS,Tb hexokinase
CC(C)c1ccc(N2CC(C)(C)C2=O)cc1,1,1.1,1,1.1,-2,2
CC1(C)CNc2cc(N)ccc2S1,18,0.2,0.3,0.2,72*,-8
Cc1cc2nn(-c3cccc4ccccc34)nc2cc1N,-23,0.2,0.2,0.2,78*,-16
CCCCCCCCC[n+]1cccc2c3ccccc3ccc21,3,1.1,1.1,1,-10,-6
COc1nc(Nc2ccc([N+](=O)[O-])cc2)nc(NC2CCCCC2)n1,11,0.8,0.6,0.8,39,-23
COc1ccccc1/C=C/C(=O)Oc1cccc2cccnc12,16,0.7,0.8,0.9,23,-6
CCOC(=O)c1[nH]c(C(=O)O)c(OC(=O)CC)c1C,/,/,/,/,/,-8
CSc1nc(-c2ccco2)nn1S(=O)(=O)c1ccccc1,10,1.1,0.8,0.8,22,0
COc1ccc(CCNC(=O)c2ccc3nc(-c4ccco4)c(-c4ccco4)nc3c2)cc1OC,16,1,0.3,1,66*,-4
N#C/C(C(N)=O)=c1/ccc2c(c1)N1C3=C(CCCC3)CC3CCCCC31N=2 (configuration not stated),11,0.7,0.1,0.7,91*,-2
Cn1c(SCc2ccc(C#N)cc2)nnc1-c1ccccc1,20,0.9,1,1.1,4,4
CN(c1ccccc1)S(=O)(=O)c1cccc(NS(=O)(=O)c2ccc(/C=C/C(=O)O)cc2)c1,10,1.3,0.4,1.4,59*,-3
Cc1ccc(-c2cc(-c3n[nH]c(=S)o3)c3ccccc3n2)cc1,10,2.2*,0.8,1.5,24,19
O=C(CCn1c(=O)oc2ccccc21)N(Cc1ccccc1)c1ccccc1,7,0.9,0.3,0.9,69*,-8
CCC1(C)Cc2c(C#N)c(N)n(-c3ccccc3)c(=S)c2CO1 (configuration not stated),19,0.7,0.6,1.2,43,-3
O=C(O)c1cc(N/N=C/c2ccc(OCc3ccccc3)cc2)ccc1Cl,12,2.5*,0.9,1.7,9,7
O=C(Oc1ccc(/C=N/Nc2ccccc2)cc1)c1ccccc1,0,2.3*,1.1,1.5,-12,-4
CSc1cc(-c2ccc(Cl)cc2)[nH]c(=O)c1C#N,-2,1,0.9,1.1,7,-19
Cc1cc(C)c2cc3c(N)c(C(=O)N4CCc5ccccc5C4)sc3nc2c1,-30,0.9,0.9,0.9,13,-7
Cc1ccc(/C=N/n2c(-c3ccncc3)n[nH]c2=S)cc1,5,0.6,0.4,0.3,60*,-3
O=C(CCc1ccccn1)N1CCCC(CNS(=O)(=O)c2cccs2)C1 (configuration not stated),14,1.1,0.9,1,13,1
COCCCNC(=S)NCCCNc1nc2cc(C)cc(C)c2cc1C#N,10,2.5*,0.8,1.6,18,-3
CCS(=O)(=O)N1CCC(C(=O)NCCc2ccccc2)CC1,5,1,0.9,1,10,-2
Cc1c(O)ccc(/C(Cc2ccc3ccccc3n2)=N\O)c1O,9,1,1.1,1,-5,0
CN(C)c1ccc(-c2noc(C3CCN(S(=O)(=O)c4cccc(Cl)c4)CC3)n2)cc1,8,0.9,0.8,0.8,19,2
SMILES,G6PDH CS,PMI act satM6P,Diaphorase act,PMI activator,Diaph inh CS,Tb hexokinase
CC(C)C[C@H](NC(=O)c1nc[nH]c1C(=O)NC1CCN(C(=O)OC(C)(C)C)CC1)C(=O)OCc1ccccc1,22,0.8,0.7,0.8,30,1
Cc1cc(C)n(-c2nc3c(c(=O)[nH]c(=O)n3C)n2Cc2cccc(Br)c2)n1,7,1.1,0.9,1,8,24
COc1ccccc1CNc1ccc(N2CCCCC2)cc1,-14,0.4,0.3,0.3,65*,7
COc1ccc(NC(=O)Cn2cccc2)c(OC)c1,3,1,0.3,1.1,74*,0
Cc1nc(COc2ccccc2Cl)sc1-c1ccnc(N)n1,/,/,/,/,/,-21
COc1ccccc1NC(=O)NCc1ccc2c(c1)OCO2,-16,0.9,0.9,0.9,7,4
CC(C)=CCc1c(O)ccc2c1OC(c1ccc(O)c(O)c1)CC2=O (configuration not stated),28,0.8,0.4,0.6,62*,-21
O=C(N/N=C1/C(=O)c2cccc3cccc1c23)c1ccc(Cl)cc1,4,0.9,0.3,0.9,68*,-19
CN(CCCNC(=O)C1CCN(S(=O)(=O)c2cccc3nsnc23)CC1)Cc1ccccc1,4,0.9,0.8,0.9,16,58*
Oc1cccc2cc3cccc(O)c3c(O)c12,6,2.2*,0.9,1.8,8,9
Cc1cc2oc(=O)cc(CN3CCOCC3)c2cc1C,-4,1,0.9,1,6,-14
Cc1cccc(Cn2nc(-n3cccc3)c3c(C)cc(C)nc32)c1,6,0.9,0.8,0.9,18,-1
Oc1ccccc1/C=N/Nc1ccccc1,3,2.3*,0.8,1.6,20,-19
CCCSc1nc2sc3c(c2c(=O)[nH]1)CCN(Cc1ccccc1)C3,-44,1.7,0.5,1.3,54*,4
